Assay outcomes as filed in PubChem BioAssay.
SENP8 block-1: blocks the human protease SENP8. purified SENP8, Z-RLRGG-aminoluciferin cleavage, luminescence. actives 1.2% (n = 330,000). AID 2540. inhibition, % at 10 µM. Q96LD8; in the data active = inhibition above about 50%
HSP90 refold inh: HSP90 refolding inhibition in rabbit reticulocyte lysate. luciferase refolding luminescence, 3 h. inhibition, % at 5.6 µM. actives 0.91% (n = 290,000);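 active = inhibition above the screen-wide mean plus 3 SD, computed separately per campaign, cut at about 16% in these data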;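 note: 0% = DMSO wells and 100% = 60 µM geldanamycin wells; inhibitors lower the luminescence because luciferase stays unfolded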
SENP8 block-2: SENP8 (human) protease inhibition; inhibition, % at 20 µM; actives 0.64% (n = 360,000); recombinant SENP8, Nedd8 substrate fluorescence; in the data active = inhibition mostly above about 40%, no sharp cut-off; inactive = mostly below about 27%
SENP6 inh: inhibitors of human SENP6 protease | Recombinant SENP6 catalytic domain, aminoluciferin luminescence | Q9GZR1 | actives 1.8% (n = 330,000) | inhibition, % at 10 µM | AID 2599;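 active = inhibition above about 50% at the single tested dose, limit read from the data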;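 note: plate controls were DMSO wells with enzyme for no effect and DMSO wells lacking enzyme for full effect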
SENP1 inh: SENP1 (human) catalytic domain inhibition; Q9P0U3; recombinant SENP1 catalytic domain, CyPet-SUMO1-YPet FRET cleavage; inhibition, % at 10 µM; actives 0.21% (n = 360,000); AID 624204;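 active = inhibition at least 30% at 10 µM, raw YFP signal under a set limit, fluorescence ratio 0.5 to 1.5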;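 note: 0% = enzyme with DMSO and 100% = no enzyme wells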
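Assay system – human recombinant His6-tagged SENP1 catalytic domain enzyme · Input – SENP1 enzyme, 20 pM final · Buffer or medium – Tris pH 8 buffer plus EDTA, NaCl, BME, BSA, NP40, catalase · Schedule – 50 min reaction at room temperature · Technique – FRET read of cyan and yellow fluorescence · Control set – no-enzyme wells low, DMSO-plus-enzyme wells high control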
SENP7 block: SENP7 protease inhibition. inhibition, % at 5 µM. actives 1.5% (n = 330,000). AID 434973. recombinant SENP7, Z-RLRGG-aminoluciferin luminescence, 40 min;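 active = inhibition above about 50% at the single test dose, limit read from the data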;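 note: plate controls were DMSO with enzyme for no effect and no enzyme buffer wells for full effect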
Target sequence (Q9BQF6 706-1050 limits assumed): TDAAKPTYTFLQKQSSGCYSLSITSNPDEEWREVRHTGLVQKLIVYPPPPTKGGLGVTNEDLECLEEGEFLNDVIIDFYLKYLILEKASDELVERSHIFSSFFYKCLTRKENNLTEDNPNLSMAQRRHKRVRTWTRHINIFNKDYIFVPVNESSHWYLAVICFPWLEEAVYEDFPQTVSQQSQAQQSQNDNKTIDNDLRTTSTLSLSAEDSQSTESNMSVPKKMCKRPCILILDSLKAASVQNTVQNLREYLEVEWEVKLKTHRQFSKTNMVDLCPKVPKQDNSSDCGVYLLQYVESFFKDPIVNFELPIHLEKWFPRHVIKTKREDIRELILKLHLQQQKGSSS
SENP8 conf: human SENP8 inhibition, confirmed; Recombinant SENP8, Z-RLRGG-aminoluciferin luminescence, 60 min; shares compounds with SENP7 block; inhibition, % at 12.5 µM; actives 40% (n = 6,200);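 active = mean inhibition across replicates above about 50%, limit read from the data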
SENP6 confirm: human SENP6 inhibition, confirmed; recombinant SENP6, Z-RLRGG-aminoluciferin luminescence; AID 488915; actives 58% (n = 6,200); shares compounds with SENP7 block; inhibition, % at 12.5 µM
SENP7 conf: human SENP7 inhibition, confirmed | AID 488917 | shares compounds with SENP7 block | inhibition, % at 12.5 µM | actives 69% (n = 6,200) | recombinant SENP7, Z-RLRGG-aminoluciferin luminescence, 40 min
Casp3 select: inhibits human caspase-3 in SENP selectivity test; shares compounds with SENP7 block; purified caspase-3, Z-DEVD-aminoluciferin luminescence, 60 min; inhibition, % at 12.5 µM; actives 60% (n = 6,200);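 active = mean inhibition above about 50%, limit read from the data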;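 note: plate controls were enzyme with DMSO for no effect and wells without caspase-3 for full effect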
Target sequence (P42574 28-227 limits assumed): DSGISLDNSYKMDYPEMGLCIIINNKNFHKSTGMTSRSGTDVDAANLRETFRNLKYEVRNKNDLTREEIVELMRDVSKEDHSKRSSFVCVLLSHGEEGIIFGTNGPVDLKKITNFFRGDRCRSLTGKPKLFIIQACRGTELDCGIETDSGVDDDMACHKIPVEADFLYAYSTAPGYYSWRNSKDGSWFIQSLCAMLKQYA
SENP luc ctr: luminescence interference (SENP counter-screen) | shares compounds with SENP7 block | Pre-incubated SENP8/Z-RLRGG-aminoluciferin, luciferase luminescence interference | inhibition, % at 12.5 µM | actives 39% (n = 6,200);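 active = mean inhibition above about 50% when retested at one dose, limit read from the data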;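 note: plate controls were DMSO wells with completed reaction for no effect and substrate without enzyme for full effect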
An asterisk follows results filed as active; · = not tested or not shown. This is a sample that favours compounds with a hit; in the whole collection about 2.9% have one here.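 Rule for the calls, unless noted: active = mean inhibition above about 50% in the one-dose retest (limit read from the data); inactive = the rest.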

SMILES	SENP8 block-1	HSP90 refold inh	SENP8 block-2	SENP6 inh	SENP1 inh	SENP7 block	SENP8 conf	SENP6 confirm	SENP7 conf	Casp3 select	SENP luc ctr
Fc1ccc(CSc2nc3ccccc3[nH]2)cc1	71*	1	7	83*	1	7	83*	79*	94*	74*	79*
COc1ccc(CNC(=O)C[C@H]2C[C@H](C(=O)N3CCCCC3)[C@@]3(CCc4ccccc4)c4[nH]c5ccc(Cl)cc5c4CCN3C2=O)cc1OC	·	·	16	·	1	1	·	·	·	·	·
CCOC(=O)N=S(N)(=O)c1ccc(Cl)cc1 (centres undefined)	51*	-1	13	1	1	2	-22	-13	-8	-9	-5
CCOc1ccccc1CNC(=O)c1ccc(NC(=O)C2=C(C)OCCS2)cc1	20	-6	-6	5	-2	-8	·	·	·	·	·
CSc1ccc(NC(=O)Nc2cccn(Cc3ccccc3F)c2=O)cc1	44	-1	-190	63*	0	49	21	9	43	26	-2
O=S(=O)(Nc1ccc(-c2nc3cccnc3s2)cc1)c1ccc(Cl)s1	34	3	-412	58*	-74	4	36	34	54*	28	23
Cc1ccc(-c2cc3c(N=O)c4ccccc4c-3n[nH]2)cc1	23	58*	0	100*	-1	101*	39	30	21	55*	8
Cc1cc(O)c2c(c1)C(=O)c1cc(O)cc(O)c1C2=O	94*	·	26	97*	11	80*	96*	98*	102*	94*	81*
Fc1ccccc1SCc1nnc(-c2ccccc2Br)o1	53*	7	1	14	-2	43	66*	67*	86*	49	30
Nc1[nH]n(-c2ccccc2)c(=O)c1N=Nc1ccc2c(c1)OCCO2	84*	-3	36	73*	1	93*	43	94*	99*	83*	36
COc1ccc(C2(OC)Oc3cc(OC)ccc3C(=O)C2(O)OC)cc1 (centres undefined)	·	·	6	·	2	·	·	·	·	·	·
c1csc(-c2nc(N3CCCCC3)no2)c1	53*	4	-289	66*	0	61*	-18	43	84*	52*	4
CCOC(=O)C1(C#N)Cc2ccccc2C1	·	·	-1	·	2	·	·	·	·	·	·
COc1ccccc1C(=O)Nc1ccc2c(c1)CCCN2C(=O)c1ccccc1	84*	-5	17	90*	0	84*	85*	82*	95*	85*	76*
CCN(CC)c1ccc(/C=C(\C#N)C(N)=O)cc1	·	-5	-62	·	-38	·	·	·	·	·	·
COCc1nnc(NC(=O)c2c(-c3c(Cl)cccc3Cl)noc2C)s1	2	1	-3	5	3	1	·	·	·	·	·
CC(C)C(NC(=O)c1c(F)cccc1F)C(=O)NCCc1ccc(S(N)(=O)=O)cc1 (centres undefined)	4	0	-7	-25	-8	2	·	·	·	·	·
CCCN(C)C[C@H]1OCc2cnnn2CCCC(=O)N([C@H](C)CO)C[C@@H]1C	·	·	12	·	1	·	·	·	·	·	·
NC(=O)c1ccc(N=Nc2c(-c3ccccc3)[nH]n(-c3ccccc3)c2=O)cc1	-3	1	·	-7	·	10	·	·	·	·	·
Cc1ccc(C(=O)C[n+]2ccccc2)cc1	5	3	14	20	-2	6	·	·	·	·	·
O=C(O)c1cc([N+](=O)[O-])ccc1NCc1ccccc1	5	-1	27	14	-2	3	·	·	·	·	·
CCOc1ccc(/C=C/[N+](=O)[O-])c2ccccc12	44	2	18	67*	-12	27	14	7	13	8	4
COc1ccc(-c2csc(COC(=O)C(C)(C)C)n2)cc1	-4	-2	14	14	2	31	·	·	·	·	·
CN(C)CCCNc1cc(O)c2ncccc2c1	48	·	-12	74*	8	44	19	62*	25	90*	-7
COCCNC(=O)C1(C)CCN(C(=O)c2ccc3sccc3c2)C1 (centres undefined)	·	·	11	·	0	·	·	·	·	·	·
SMILES	SENP8 block-1	HSP90 refold inh	SENP8 block-2	SENP6 inh	SENP1 inh	SENP7 block	SENP8 conf	SENP6 confirm	SENP7 conf	Casp3 select	SENP luc ctr
Oc1ccccc1-c1cc(-c2ccco2)[nH]n1	19	-2	17	34	-5	0	·	·	·	·	·
COc1ccc(-n2c(N)c(C(=O)NCc3ccco3)c3nc4ccccc4nc32)cc1	7	3	-279	4	-19	4	·	·	·	·	·
c1ccc(-c2nc3ccccc3[nH]2)nc1	48	5	-29	69*	0	75*	61*	60*	88*	90*	70*
O=C(c1ccccc1)c1ccc2cc(O)ccc2c1	96*	-4	-25	99*	3	96*	7	99*	102*	92*	97*
Cc1ccccc1C(=O)/C(C#N)=N/Nc1c(C)n(C)n(-c2ccccc2)c1=O	·	-6	24	·	1	·	·	·	·	·	·
Cc1ccc(OC(=O)N(C)C[C@@H]2OCc3cn(nn3)CCCC(=O)N([C@H](C)CO)C[C@H]2C)cc1	·	·	0	·	0	·	·	·	·	·	·
O=C(O)COc1ccc2occ(C(=O)c3ccccc3)c2c1	12	2	24	36	2	12	·	·	·	·	·
O=C(COc1ccc(Br)cc1)N(Cc1ccco1)C1CCS(=O)(=O)C1 (centres undefined)	6	-2	8	-1	1	-2	·	·	·	·	·
Cc1cc2nc(C)c(Cl)c(=O)n2[nH]1	-3	0	-26	0	1	-7	·	·	·	·	·
Nc1ccc(-c2nc3ccc(N)cc3[nH]2)cc1	-3	-3	-421	18	-10	13	·	·	·	·	·
Cc1cccc(/C(N)=N/OC(=O)c2ccc(Br)o2)c1	70*	0	12	80*	-1	78*	53*	77*	94*	86*	31
O=C(/C=C/c1cccs1)Nc1sc2c(c1C(=O)O)CCCC2	55*	-1	20	74*	11	8	27	66*	81*	58*	71*
O=C1[C@H]2[C@@H](c3ccc(C(F)(F)F)cc3)N[C@]3(CCCN(Cc4ccc(C(F)(F)F)cc4)C3=O)[C@H]2C(=O)N1Cc1ccccc1	·	·	-21	·	2	·	·	·	·	·	·
